In publication PMC8693849 (RSC Advances, 2021):
≈ marks a conversion by molar mass, not a printed value.

Columns and labels:
[1] = tested on: P. phaseolicola (GSPB 2828); test: Agar diffusion method, zone of inhibition; type: cell-based, Pseudomonas phaseolicola; conditions: Pseudomonas, 24 h, read-out: Diameter of zone inhibition
How it was run: (§1)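 Bacterial strains were tested by agar diffusion on nutrient agar (peptone 5 and meat extract 3 g L⁻¹ in distilled water, pH 7.0, 2% agar, autoclaved 121 °C for 20 min). Each test compound (1 mg) was dissolved in 1 mL DMSO and made up to 10 mL with sterile water (100 μg mL⁻¹ stock). The solution was placed in the agar, and inhibition zones were measured after 24 h incubation. Values are the mean of triplicate readings.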

C. albicans = test: Agar diffusion method, zone of inhibition; type: cell-based, Candida albicans; conditions: for Diameter of zone inhibition: C. albicans, average of triplicate
How it was run: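 For agar diffusion against C. albicans, each test compound (1 mg) was dissolved in 1 mL DMSO and diluted to 10 mL with sterile water (100 μg mL⁻¹ stock). The solution was placed in the agar, and the inhibition zone diameter was read after 24 h. Values are the average of triplicate readings.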

S. pyogenes (ATCC 19615) = test: Agar diffusion method, zone of inhibition; type: cell-based, Streptococcus pyogenes; conditions: for Diameter of zone inhibition: S. pyogenes (ATCC 19615), average of triplicate
S. aureus (ATCC 25923) = test: Agar diffusion method, zone of inhibition; type: cell-based, Staphylococcus aureus; conditions: for Diameter of zone inhibition: S. aureus (ATCC 25923), average of triplicate
How it was run: as §1

Gram-positive bacteria = test: Agar diffusion method; type: cell-based, S. aureus (ATCC 25923) and S. pyogenes (ATCC 19615); conditions: summary of Table 1
How it was run: as §1

P. fluorescens (S 97) = test: Agar diffusion method, zone of inhibition; type: cell-based, Pseudomonas fluorescens
How it was run: as §1

[2] = tested on: MRSA1 (methicillin resistant S. aureus); test: Zone of inhibition against MDR clinical isolate; type: cell-based; conditions: for Diameter of zone inhibition: MRSA1 clinical isolate, 15 μg mL^−1
[3] = tested on: MRSA1 (methicillin resistant S. aureus); test: Minimum bactericidal concentration; type: cell-based; conditions: MRSA; >4 = bacteriostatic
[4] = tested on: MRSA1 (methicillin resistant S. aureus); test: Minimal inhibitory concentration; type: cell-based
How it was run: (§2)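 Broth microdilution against MDR clinical isolates: 80 μl Mueller–Hinton broth plus 20 μl tween 80 received 100 μl test compound, then two-fold serial dilution. Each well was inoculated with 100 μl of 0.5 McFarland suspension ([…]) and incubated covered at 35 ± 2 °C for 24 h. MIC is the lowest concentration inhibiting growth.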

[5] = tested on: K. pneumoniae (MDR clinical isolate); test: Zone of inhibition against MDR clinical isolate; type: cell-based; conditions: for Diameter of zone inhibition: MDR K. pneumoniae clinical isolate, 15 μg mL^−1
[6] = tested on: K. pneumoniae (MDR clinical isolate); test: Minimal inhibitory concentration; type: cell-based
How it was run: as §2

VERO cells = test: In vitro cytotoxicity, MTT assay; type: cell-based, African Green Monkey; conditions: normal VERO cells, 72 h, Table 4
Gram-negative bacteria = test: Agar diffusion method; type: cell-based, P. phaseolicola (GSPB 2828) and P. fluorescens (S 97); conditions: summary of Table 1
How it was run: as §1

[7] = tested on: K. pneumoniae (MDR clinical isolate); test: Minimum bactericidal concentration; type: cell-based; conditions: >4 = bacteriostatic
[8] = Candida albicans, 24 h, read-out: Diameter of zone inhibition
[9] = Pseudomonas fluorescens, 24 h, read-out: Diameter of zone inhibition
[10] = MDR K. pneumoniae clinical isolate, Table 2

In the case of `CC1(c2ccccc2O)Nn2c(nc(-c3ccc(Cl)cc3)c(C#N)c2=O)N1C(Cc1c[nH]c2ccccc12)C(=O)O` (stereo not drawn) [Compound 9d, 2-(5-(4-Chlorophenyl)-6-cyano-2-(2-hydroxyphenyl)-2-methyl-7-oxo-1,2-dihydro-[1,2,4]triazolo[1,5-a]pyrimidin-3(7H)-yl)-3-(1H-indol-3-yl)propanoic acid], the zone of inhibition at 10 µg/mL [1] is reported as 10 mm, the zone of inhibition at 10 µg/mL (C. albicans; [8]) is reported as 7 mm and the zone of inhibition at 15 µg/mL (C. albicans; [8]) is reported as 8 mm. The zone of inhibition at 10 µg/mL (S. pyogenes (ATCC 19615); Streptococcus pyogenes, ATCC19615, 24 h, read-out: Diameter of zone inhibition) was 19 mm, the zone of inhibition at 10 µg/mL (S. aureus (ATCC 25923); Staphylococcus aureus, ATCC25923, 24 h, read-out: Diameter of zone inhibition) was 20 mm and the “Activity against Gram-positive bacteria” value (Gram-positive bacteria) was “active”. For the same compound, the zone of inhibition at 10 µg/mL (P. fluorescens (S 97); [9]) was 12 mm, the zone of inhibition at 15 µg/mL (P. fluorescens (S 97); [9]) was 23 mm and the zone of inhibition at 15 µg/mL ([2]; Staphylococcus aureus, read-out: Diameter of zone inhibition) was 29 mm. For the same compound, the “MIC index (MBC/MIC)” value [3] was over 4, the “Activity against methicillin resistant S. aureus” value ([4]; MDR clinical isolate, Table 2) was “remarkable activity” and the MIC ([4]; MRSA1, Table 3) was 12.5 µg/mL (≈ 22 µM). The “SI (selectivity index, CC50/MIC)” value ([4]; MRSA1 vs VERO cells) was 40, the MIC ([4]; Staphylococcus aureus) was 12.5 µg/mL (≈ 22 µM) and the zone of inhibition at 15 µg/mL ([5]; Klebsiella pneumoniae, read-out: Diameter of zone inhibition) was 11 mm.
With “2-(5-(4-Chlorophenyl)-6-cyano-2-(2-hydroxyphenyl)-7-imino-2-methyl-1,2-dihydro-[1,2,4]triazolo[1,5-a]pyrimidin-3(7H)-yl)propanoic acid [Compound 8b]” the “Diameter of zone inhibition” value (C. albicans; 10 μg mL^−1, 24 h) was 8 mm, the “Diameter of zone inhibition” value (C. albicans; 15 μg mL^−1, 24 h) was 10 mm and the “Diameter of zone inhibition” value (S. pyogenes (ATCC 19615); 15 μg mL^−1, 24 h) was 26 mm. For the same compound, the “Diameter of zone inhibition” value (S. aureus (ATCC 25923); 10 μg mL^−1, 24 h) was 12 mm, the “Diameter of zone inhibition” value (S. aureus (ATCC 25923); 15 μg mL^−1, 24 h) was 22 mm and the “Diameter of zone inhibition” value [2] was 8 mm. For the same compound, the MIC ([6]; K. pneumoniae, Table 4) was 25 µg/mL, the MIC [6, 10] was 25 µg/mL and the CC50 (VERO cells) was 125 µg/mL. For the same compound, the “Activity against Gram-negative bacteria” value (Gram-negative bacteria) was “active” and the “Diameter of zone inhibition” value [5] was 27 mm.
For “2-(5-(4-Chlorophenyl)-6-cyano-2-(2-hydroxyphenyl)-7-imino-1,2-dihydro-[1,2,4]triazolo[1,5-a]pyrimidin-3(7H)-yl)propanoic acid [Compound 8a]”, the “Diameter of zone inhibition” value (C. albicans; 10 μg mL^−1, 24 h) was 10 mm, the “Diameter of zone inhibition” value (C. albicans; 15 μg mL^−1, 24 h) was 13 mm and the “Diameter of zone inhibition” value (S. pyogenes (ATCC 19615); 10 μg mL^−1, 24 h) was 12 mm. For the same compound, the “Diameter of zone inhibition” value (S. aureus (ATCC 25923); 10 μg mL^−1, 24 h) was 13 mm, the “Diameter of zone inhibition” value (S. aureus (ATCC 25923); 15 μg mL^−1, 24 h) was 20 mm and the “Diameter of zone inhibition” value (P. fluorescens (S 97); P. fluorescens (S 97), 15 μg mL^−1, 24 h, average of triplicate) was 29 mm. The “Diameter of zone inhibition” value [2] was 6 mm, the MIC ([6]; K. pneumoniae, Table 3) was 12.5 µg/mL and the MIC [6, 10] was 12.5 µg/mL. The CC50 (VERO cells) was 125 µg/mL, the “Activity against Gram-negative bacteria” value (Gram-negative bacteria) was “active” and the “MIC index (MBC/MIC)” value [7] was over 4. The “Diameter of zone inhibition” value [5] was 28 mm.
